Experimental data taken from paper PMC8586590 (Bioactive Materials, 2021).
pIC50: −log10 of the molar value.

Tests used:
HepG2-luci cells = experiment: Lung metastasis model; assay type: in vivo, Balb/c nude mice; conditions: after 30 days, i.v., 3 mg/kg HCPT equivalent, four injections, N=5
In short: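 Balb/c nude mice (4–6 weeks, 20 ± 2 g) received 1 × 10⁶ HepG2-luci cells in 200 μL serum-free DMEM via the tail vein. Six days later (day 0) they were randomised into six groups of five and dosed i.v. at 3 mg/kg HCPT-equivalent on days 0, 3, 6 and 9. Study ended at day 30: lungs fixed in Bouin's for 24 h and photographed, then formalin-fixed paraffin sections stained with H&E.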

[1] = system: HepG2 3D multicellular spheroids; experiment: Multicellular spheroid; assay type: cell-based; conditions: HepG2 MCSs, 100 μM, medium replaced every two days, 7 days, N=3
In short: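 HepG2 3D spheroids held in 100 μM formulation, with medium replaced every two days; drug-free medium served as control. Spheroid volume calculated as V = 4/3πr³ from the radius and expressed relative to each spheroid's day-0 volume. Mean ± SD, N = 3.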

[2] = assay type: in vivo, Balb/c nude mice; conditions: i.v., 3 mg/kg HCPT-equivalent
In short: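 Normal Balb/c nude mice (4–6 weeks, 16–19 g), six groups of five including saline, treated three times. Eye blood taken on days 1 and 5 after the third dose. For haematology, 300 μL into heparinised tubes; for biochemistry, 500 μL, centrifuged at 2500×g for 15 min and the supernatant used. Xenograft mice: body weight every three days and H&E of major organs at study end.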

HepG2 cells = experiment: Cell inhibition, MTT assay; assay type: cell-based; conditions: Homo sapiens, HepG2, 48 h

## CC[C@@]1(O)C(=O)OCc2c1cc1n(c2=O)Cc2cc3cc(O)ccc3nc2-1 [HCPT, 10-hydroxycamptothecin]
HepG2-luci cells
  bioluminescence signal of HepG2-luci cells in the lung: the strongest
[1]
  MCS volume relative to initial volume: stable volume
[2]; three times, N=5
  blood parameters RBC, WBC, HGB, PLT (hematotoxicity): deteriorated
[2]; tumor-bearing mice
  body weight during treatment: obvious weight loss
HepG2 cells
  pIC50: 6.08
